SMILES strings stand for the structures.

The test deals with STAT3 and RAF/MEK/ERK pathways in SAS xenograft tumors. Description: Western blot of SAS xenograft tumor lysates. The test is classed as in vivo, mice. As to conditions: day 12, 6 hours after final administration. Summed up: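 Male BALB/c nude mice (6 weeks old) bearing subcutaneous SAS oral tumours; test compound (50 or 60 mg/kg), a kinase inhibitor (10 mg/kg), the combination or vehicle given orally, 5 days on/2 off from day 1 (palpable tumours). Day 12: tumours (n = 3) excised 6 h after last dose, snap-frozen, lysed; immunoblot for pY705-STAT3, STAT3, pT202/Y204-ERK1/2, ERK1/2, survivin, β-actin.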

Regarding `CNC(=O)c1cc(Oc2ccc(NC(=O)Nc3ccc(Cl)c(C(F)(F)F)c3)cc2)ccn1` [Sorafenib], the “phospho‐ERK in tumor tissues” value is “clearly reduced”, the “phospho‐STAT3 in tumor tissues” value is given as “clearly reduced” and the “survivin in tumor tissues” value is “moderately suppressed”.
